According to ChEMBL document CHEMBL2380276, “Synthesis and antiproliferative evaluation of piperazine-1-carbothiohydrazide derivatives of indolin-2-one” (Bioorg Med Chem Lett, 2013):

Assays:
Format in all cases: functional, cell-based
HCT-116 = test: Cytotoxicity against human HCT116 cells assessed as growth inhibition after 72 hrs by MTT assay; details: HCT-116, 72 h
In short: (§1)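 MTT proliferation assay; cells exposed 72 h, first screened at 100 μM with ≥50% inhibition versus vehicle-treated cells counted active; active compounds then tested at various concentrations to derive IC50 (concentration giving 50% proliferation inhibition). Sunitinib positive control. Means ± SD of three separate experiments.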

MCF7 = test: Cytotoxicity against human MCF7 cells assessed as growth inhibition after 72 hrs by MTT assay; details: MCF7, 72 h; in short: as §1
A549 = test: Cytotoxicity against human A549 cells assessed as growth inhibition after 72 hrs by MTT assay; details: A549, 72 h; in short: as §1

| SMILES | IC50 (HCT-116) | IC50 (MCF7) | IC50 (A549) |
| --- | --- | --- | --- |
| O=C1Nc2ccccc2/C1=N/NC(=S)Nc1ccccc1 | > 100 µM | > 100 µM | > 100 µM |
| O=C1Nc2ccc(Cl)cc2/C1=N/NC(=S)Nc1ccccc1 | 30.8 µM | 35 µM | 33.1 µM |
| O=C1Nc2ccc(Cl)cc2/C1=N/NC(=S)N1CCN(c2ccccc2)CC1 | 3.49 µM | 10.4 µM | 7.34 µM |
| Cc1ccc(NC(=S)N/N=C2\C(=O)Nc3ccc(Cl)cc32)c(C)c1 | > 100 µM | > 100 µM | > 100 µM |
| O=C1Nc2ccc(F)cc2/C1=N/NC(=S)N1CCN(c2ccccc2)CC1 | 12.3 µM | 24.3 µM | 20.7 µM |
| O=C1Nc2ccc([N+](=O)[O-])cc2/C1=N/NC(=S)N1CCN(c2ccccc2)CC1 | 15.1 µM | 23.3 µM | 17.9 µM |
| O=C1Nc2cccc(Br)c2/C1=N/NC(=S)N1CCN(c2ccccc2)CC1 | 33.6 µM | 40.7 µM | 54 µM |
| O=C1Nc2cccc(Cl)c2/C1=N/NC(=S)N1CCN(c2ccccc2)CC1 | 42.1 µM | 52.1 µM | 55.9 µM |
| O=C1Nc2cc(Br)ccc2/C1=N/NC(=S)N1CCN(c2ccccc2)CC1 | 14.5 µM | 19.7 µM | 15.8 µM |
| O=C1Nc2cc(Cl)ccc2/C1=N/NC(=S)N1CCN(c2ccccc2)CC1 | 17.9 µM | 23 µM | 27.7 µM |
| COc1ccc(N2CCN(C(=S)N/N=C3\C(=O)Nc4ccc(Cl)cc43)CC2)cc1 | 7.74 µM | 13.8 µM | 7.68 µM |
| Cc1ccc(N2CCN(C(=S)N/N=C3\C(=O)Nc4ccc(Cl)cc43)CC2)cc1 | 6.39 µM | 17.1 µM | 10.1 µM |
| Cc1ccccc1N1CCN(C(=S)N/N=C2\C(=O)Nc3ccc(Cl)cc32)CC1 | 4.91 µM | 10.9 µM | 6.52 µM |
| Cc1ccc(N2CCN(C(=S)N/N=C3\C(=O)Nc4ccc(Cl)cc43)CC2)c(C)c1 | 7.18 µM | 10.8 µM | 3.59 µM |
| O=C1Nc2ccc(Cl)cc2/C1=N/NC(=S)N1CCN(c2ccc(Cl)cc2)CC1 | 5.39 µM | 13.1 µM | 8.18 µM |
| O=C1Nc2ccc(Cl)cc2/C1=N/NC(=S)N1CCN(c2ccccc2Cl)CC1 | 4.91 µM | 11.7 µM | 7.92 µM |
| O=C1Nc2ccc(Cl)cc2/C1=N/NC(=S)N1CCN(c2ccc(Cl)c(Cl)c2)CC1 | 5.82 µM | 10.8 µM | 7.95 µM |
| O=C1Nc2ccc(Cl)cc2/C1=N/NC(=S)N1CCN(c2ccc(F)cc2)CC1 | 6.35 µM | 12.3 µM | 8.9 µM |
| O=C1Nc2ccc(Cl)cc2/C1=N/NC(=S)N1CCN(c2ccccc2F)CC1 | 8.29 µM | 15.2 µM | 10.5 µM |
| O=C1Nc2ccc(Cl)cc2/C1=N/NC(=S)N1CCN(c2ccc(F)cc2F)CC1 | 5.89 µM | 20.1 µM | 11.4 µM |
| O=C1Nc2ccc(Cl)cc2/C1=N/NC(=S)N1CCN(c2ccc([N+](=O)[O-])cc2)CC1 | 12 µM | 20.9 µM | 11.8 µM |
| O=C1Nc2ccc(Cl)cc2/C1=N/NC(=S)N1CCN(c2ccccc2[N+](=O)[O-])CC1 | 4.57 µM | 7.49 µM | 5.58 µM |
| O=C1Nc2ccccc2/C1=N/NC(=S)N1CCN(c2ccccc2)CC1 | 11.1 µM | 24.9 µM | 18.6 µM |
| Cc1ccc2c(c1)/C(=N/NC(=S)N1CCN(c3ccccc3)CC1)C(=O)N2 | 9.48 µM | 14.9 µM | 9.88 µM |
| COc1ccc2c(c1)/C(=N/NC(=S)N1CCN(c3ccccc3)CC1)C(=O)N2 | 9.53 µM | 14.4 µM | 7.52 µM |
| O=C1Nc2ccc(Br)cc2/C1=N/NC(=S)N1CCN(c2ccccc2)CC1 | 10.4 µM | 20.5 µM | 12.2 µM |
| O=C1Nc2c(Br)cc(Br)cc2/C1=N/NC(=S)N1CCN(c2ccccc2)CC1 | 6.32 µM | 11.6 µM | 6.11 µM |
| CCN(CC)CCNC(=O)c1c(C)[nH]c(/C=C2\C(=O)Nc3ccc(F)cc32)c1C [SUNITINIB] | 4.71 µM | 6.29 µM | 2.44 µM |
